Assay results from ChEMBL document CHEMBL1799990, “Triazole and dihydroimidazole alkaloids from the marine sediment-derived fungus Penicillium paneum SD-44” (J Nat Prod, 2011).
pIC50: −log10 of the molar value. Active and inactive are the calls of the source. No cut-off for these calls is given here.

Columns and labels:
A549 = test: Cytotoxicity against human A549 cells; type: functional, cell-based
Bel-7402 = test: Cytotoxicity against human Bel7402 cells; type: functional, cell-based
SMMC-7721 = test: Cytotoxicity against human SMMC7721 cells; type: functional, cell-based
[1] = tested on: Botryosphaeria berengeriana; test: Antifungal activity against Physalospora pyricola by disk diffusion method; type: functional, organism-based
Procedure, shortened: (§1)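 Disk diffusion assay against the five plant-pathogenic fungi, run alongside amphotericin B as the positive control.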

Aspergillus niger = test: Antifungal activity against Aspergillus niger by disk diffusion method; type: functional, organism-based; procedure, shortened: as §1
Alternaria brassicae = test: Antifungal activity against Alternaria brassicae by disk diffusion method; type: functional; procedure, shortened: as §1
[2] = tested on: Fusarium oxysporum f. sp. vasinfectum; test: Antifungal activity against Fusarium oxysporum f. sp. vasinfectum by disk diffusion method; type: functional, organism-based; procedure, shortened: as §1
Staphylococcus aureus = test: Antibacterial activity against Staphylococcus aureus by disk diffusion method; type: functional, organism-based
Procedure, shortened: (§2)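 Disk diffusion assay against the two bacteria, run alongside chloramphenicol as the positive control.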

[3] = Antifungal activity against Coniella diplodiella by disk diffusion method; type: functional; procedure, shortened: as §1
Escherichia coli = test: Antibacterial activity against Escherichia coli by disk diffusion method; type: functional, organism-based; procedure, shortened: as §2

O=c1[nH]cc(F)c(=O)[nH]1 [FLUOROURACIL]
pIC50 (A549): 4.86 | pIC50 (Bel-7402): 4.66 | pIC50 (SMMC-7721): 4.89

O=C(O)c1ccccc1-n1ncnc1Cc1ccc(O)cc1 [PENIPANOID A]
Activity [1]: inactive | Activity (Aspergillus niger): inactive | Activity (Alternaria brassicae): inactive | Activity [2]: inactive | Activity (Staphylococcus aureus): inactive | Activity [3]: inactive | Activity (Escherichia coli): inactive | pIC50 (SMMC-7721): 4.27

O=C(c1ccc(O)cc1)c1nc2ccccc2c(=O)[nH]1
Activity [1]: inactive | Activity (Aspergillus niger): inactive | Activity (Alternaria brassicae): inactive | Activity [2]: inactive | Activity (Staphylococcus aureus): inactive | Activity [3]: inactive | Activity (Escherichia coli): inactive

O=c1[nH]c(Cc2ccc(O)cc2)nc2ccccc12
Activity [1]: inactive | pIC50 (A549): 4.76 | Activity (Aspergillus niger): inactive | Activity (Alternaria brassicae): inactive | pIC50 (Bel-7402): 4.70 | Activity [2]: inactive | Activity (Staphylococcus aureus): inactive | Activity [3]: inactive | Activity (Escherichia coli): inactive

O=C1N[C@H]2[C@H](c3ccc(O)cc3)N=CN2c2ccccc21
Activity [1]: inactive | Activity (Aspergillus niger): inactive | Activity (Alternaria brassicae): inactive | Activity [2]: inactive | Activity (Staphylococcus aureus): inactive | Activity [3]: inactive | Activity (Escherichia coli): inactive
